Measured values gathered from unrelated publications.
Protocols differ between the studies behind these lines.
Cell line: HL-60
Effect on: cell growth or viability

Structure (SMILES)	assay	setting	IC50 [nM]
COc1cc(Nc2nccc(-c3cnn4nc(OC)ccc34)n2)cc(C(F)(F)F)c1	ATP luminescence		210
Nc1ncc(-c2cnn(C3CCNCC3)c2)cc1-c1nnc(CC2CC2)o1	trypan blue	72 h	678
COc1ccc(-c2nc(C(=O)Nc3nnc(-c4cc5ccccc5[nH]4)s3)cc3c2[nH]c2ccccc23)cc1	MTT	72 h	3830
COc1cc(/C=C/C(=O)CC(=O)/C=C/c2ccc(O)c(OC)c2)ccc1O	resazurin	72 h, dark	4100
O=C(Nc1nnc(-c2cc3ccccc3[nH]2)s1)c1cc2c([nH]c3ccccc32)c(-c2ccccc2)n1	MTT	72 h	8250
COc1ccc(C(=O)CC(=O)c2ccc(C(C)(C)C)cc2)cc1		dark	~30000
N[C@@H](CC(=O)N1CCN(C(c2ccc(F)cc2)c2ccc(F)cc2)CC1)C(=O)N1Cc2ccccc2C1	ATP luminescence	48 h	2710
CCCON(Cc1ccc(C(=O)NO)cc1)C(=O)Nc1ccccc1	ATP luminescence	72 h	1690
COc1cc(O)c(C(=O)c2ccccc2)cc1S(=O)(=O)O	resazurin	72 h, dark	> 100000
COc1cccc2c1C(=O)c1c(O)c3c(c(O)c1C2=O)C[C@@](O)(C(=O)CO)C[C@@H]3O[C@H]1C[C@H](N)[C@H](O)[C@H](C)O1	MTT	72 h	1080
CC(C)[C@H](N)C(=O)N1CCC[C@H]1B(O)O	ATP luminescence	48 h	115
CN1c2ccccc2C(=O)N2[C@H](C(=O)Nc3ccc(C(=O)Nc4ccccc4N)cc3)Cc3c([nH]c4ccccc34)[C@@H]12			560
